Compound activity deposited in PubChem by several laboratories.
This is a sample that favours compounds with a hit; in the whole collection about 6.3% have one here.
M1 ag = M1 muscarinic receptor agonism; CHO-M1 cells, Fluo-4 calcium fluorescence, agonist mode; active compounds read high; B-score at 10 µM; hit rate 3% among 64,000;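 active = fluorescence rise, raw or as B-score row- and column-corrected plate score, outside the 99.7% band of its plate's samples, either direction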
MT1-MMP txn act = MT1-MMP promoter transcription activation; HT1080 MT1-MMP promoter luciferase reporter, luminescence, overnight; active compounds read high; hit rate 0.16% among 86,000; activation factor at 10 µM; AID 750;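 active = activation factor of at least 2 for MT1-MMP transcription at 10 µM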
RORA act = activates the human nuclear receptor RORA | hit rate 1.5% among 65,000 | AID 560 | P35398 | CHO-K1 Gal4-RORA LBD luciferase reporter, luminescence; percent increase over mock-subtracted basal signal | activation, % at 10 µM;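 active = activation above the mean of all tested compounds plus 3 SD, cut at about 49% in these data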;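 also: 0% = DMSO-treated RORA cells and 100% = added signal equal to DMSO minus mock-transfected cells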
SF-1 act = activates the human nuclear receptor SF-1 | activation, % at 10 µM | hit rate 1.9% among 65,000 | CHO-K1 Gal4-SF-1 LBD luciferase reporter; % increase over DMSO SF-1-specific signal | Q13285;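 active = activation above the mean activation of all tested compounds plus 3 SD, cut at about 50% in these data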
Target sequence (Q13285 whole entry, looked up, the tested form may be a part): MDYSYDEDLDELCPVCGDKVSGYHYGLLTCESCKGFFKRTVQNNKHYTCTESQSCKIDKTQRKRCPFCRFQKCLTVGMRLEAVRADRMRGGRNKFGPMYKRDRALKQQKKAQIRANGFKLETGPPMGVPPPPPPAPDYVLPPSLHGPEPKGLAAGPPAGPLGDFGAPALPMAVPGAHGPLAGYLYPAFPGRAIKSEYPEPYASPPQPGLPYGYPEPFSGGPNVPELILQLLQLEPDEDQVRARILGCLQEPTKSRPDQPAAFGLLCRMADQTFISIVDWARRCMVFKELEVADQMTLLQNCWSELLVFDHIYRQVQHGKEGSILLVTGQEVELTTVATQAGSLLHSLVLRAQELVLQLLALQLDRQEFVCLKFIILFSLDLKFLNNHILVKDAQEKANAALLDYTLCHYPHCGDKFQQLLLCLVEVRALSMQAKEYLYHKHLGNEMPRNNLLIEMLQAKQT
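Material: Transient Gal4-SF-1 LBD reporter, CHO-K1 | Input: 4,000 cells/well | Dosing: One dose, 10 µM compound, 1% DMSO | Incubation: 20 h compound treatment, 37 °C | Detection: SteadyLite luciferase luminescence | Evaluation: Percent activation relative to DMSO median and mock-transfected background | Benchmarks: DMSO-treated SF-1-transfected cells as negative, DMSO-treated mock-transfected cells lacking SF-1 as background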
M1 antagonist = antagonists of rat M1 muscarinic receptor; P08482; CHO-M1 cells, Fluo-4 calcium, ACh EC80 antagonist mode; active compounds read low; B-score at 10 µM; hit rate 3.4% among 64,000; AID 628;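 active = calcium fluorescence response, raw or row-and-column corrected B-score, differing from the plate sample mean either way at a set confidence level, mostly lower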
Starred values were filed as active, the others as inactive; · = no result shown.

SMILES	M1 ag	MT1-MMP txn act	RORA act	SF-1 act	M1 antagonist
Cc1ccc2nc(C(O)C(O)c3nc4ccc(C)cc4[nH]3)[nH]c2c1 (configuration not stated)	-2.53	1.5	22.6	51.0*	0.488
Cc1ccc(NC(=O)c2noc3c2CCCCC3)cc1C	0.448	1.8	-3.6	-1.1	-0.0415
O=C(CSc1nc2cc(Cl)ccc2o1)N1CCOCC1	-0.222	1.2	12.4	11.5	-0.00531
O=C(Nc1nc2ccc(S(=O)(=O)N3CCCCC3)cc2s1)c1cccnc1	·	1.1	·	·	·
CCOC(=O)C(NC(=O)CC)(N1CCc2ccccc2C1)C(F)(F)F (configuration not stated)	·	1.1	·	·	·
O=C(Nc1ccc2c(c1)CCC2)c1cnccn1	0.508	1.1	16.7	55.2*	-0.268
Cc1ccc(S(=O)(=O)N(C)CCCC(=O)N2CCN(C=O)CC2)cc1	-1.66	1	5.8	3.1	0.577
CCc1[nH]nc2c1C(c1ccc(Br)s1)C(C#N)=C(N)O2 (configuration not stated)	-0.237	1.1	-18.7	8.4	2.5*
CS(=O)(=O)N1CCN(c2nc3ccccc3s2)CC1	0.345	1.4	57.6*	28.5	-0.499
COc1ccc(OC)c(N(CC(=O)N2CCN(c3cc(Cl)ccc3C)CC2)S(C)(=O)=O)c1	-0.515	1.1	13.2	-11.9	-0.00378
COC(=O)[C@@H](NC(=O)Nc1ccccc1F)C(C)C	1.47	1.1	-12.6	6.5	1.62*
COC(=O)[C@@]1(Cc2ccccc2)[C@H]2c3cc(C(=O)N4CCCC4)n(C)c3C[C@H]2CN1C(=O)c1ccccc1	·	1.1	·	·	·
Cc1ccc(-c2nc3ccccc3n2C)o1	·	1.5	·	·	·
Cn1c(-c2ccc3c(c2)OCO3)cnc1NC(=O)CCC(=O)NCCc1ccccc1	-0.172	1.2	-23.9	2.9	0.556
O=C1C2CC=CCC2C(=O)N1c1ccc(Cc2ccncc2)cc1 (configuration not stated)	-3.02	1	-5.8	-16.6	-1.07
COc1ccc(C2=NOC(C(=O)NCc3ccco3)C2)cc1 (configuration not stated)	·	1.2	·	·	·
Cc1ccc(Nc2nc(=O)c3cccnc3s2)cc1	0.989	1.6	49.6*	53.1*	1.44
CCOC(=O)c1ccc(NC(=O)c2nn(C)cc2Br)cc1	-0.0216	1.5	75.7*	46.6	-1.19
CCN(CC)c1ccc(C(=O)n2cnc3ccccc32)cc1	-0.368	1.7	39.0	63.6*	-0.868
Cn1c(=O)n(Cc2ccccc2)c(=O)c2c1nc1n2CCCN1Cc1ccccc1	0.439	1	3.8	9.8	2.9*
O=C(Nc1ccc(Nc2ccccc2)cc1)c1ccco1	·	1.6	60.3*	87.0*	·
COc1cccc(NC(=O)c2ccc(CN3CCOCC3)cc2)c1	-1.03	1.3	-1.1	23.7	0.677
O=C(Nc1nccs1)c1ccc(NC(=O)c2ccco2)cc1	-0.879	1.3	53.4*	55.9*	-0.322
COc1ccc(C2=NO[C@@H]3C(=O)N(c4cccc(C)c4C)C(=O)[C@H]23)cc1OC	0.239	0.9	1.1	-12.1	0.907*
CCn1c(-c2ccc(N(C)C)cc2)nc2ccccc21	-0.572	0.9	87.7*	19.4	-0.964
SMILES	M1 ag	MT1-MMP txn act	RORA act	SF-1 act	M1 antagonist
c1ccc(Cc2nnc3n2CCCCC3)cc1	-0.506	1	-23.0	10.3	-0.113
CCCc1cc2c(n1CCc1ccc(Cl)cc1)C(C)C1CN(C(=O)c3ccccc3)C(C)(C(=O)OC)C21 (configuration not stated)	·	1	·	·	·
COC(=O)Cn1c(C)nc2ccccc21	·	1.1	·	·	·
CCCCOC(=O)Nc1ccc(N2CCOCC2)cc1	·	1.6	41.8	35.2	·
CC(=O)c1ccc(NC(=O)Oc2ccccc2)cc1	·	1.5	·	·	·
O=C(CSc1nccn1Cc1ccccc1)Nc1nccs1	-0.096	1.4	57.1*	13.6	1.1
O=C(NCC1CCCO1)c1cc(-c2ccccc2)on1 (configuration not stated)	-2.71	·	90.6*	67.5*	0.241
O=c1c2ccccc2nc2ccc(NCc3ccco3)nn12	-0.0189	1.6	53.2*	8.9	-0.0221
COc1cc(OC)c(NC2c3ccccc3C(=O)N2c2cc(C)ccn2)cc1Cl (configuration not stated)	-0.661	1.1	84.0*	39.1	0.187
CC1CCc2nc(NC(=O)Cc3cccs3)sc2C1 (configuration not stated)	-0.00474	1.4	35.4	63.1*	0.156
O=C(c1nc2n(n1)C(c1ccc(Cl)cc1)C=C(c1ccccc1)N2)N1CCOCC1 (configuration not stated)	46.4*	0.9	-0.9	-5.5	0.0328
COC(=O)c1c(NC(=O)c2ccc(C)o2)sc2c1CCCCC2	·	1.8	33.8	52.2*	·
O=C1CCC(=O)N1c1nc2n(n1)C(c1ccccc1)C=C(c1ccc(Br)cc1)N2 (configuration not stated)	26.2*	1.1	-25.0	-4.7	-0.642
Cc1ccc(C(=O)CSc2nnc(-c3ccco3)n2CC2CCCO2)cc1 (configuration not stated)	0.0709	1.1	8.3	-0.6	1.94*
CCc1ccc(N2CCCn3c2nc2c3c(=O)n(CCN3CCOCC3)c(=O)n2C)cc1	0.376	1.1	-9.7	18.1	-0.341
C#CCOC(=O)c1ccccc1C(=O)n1nnc2ccccc21	-2.27*	1	-25.9	2.0	0.34
CC(C)Oc1ccc(NC(=O)Oc2ccccc2)cc1	-1.22	1.3	39.4	52.1*	0.0383
COc1ccc(CNc2ccc(-c3ccc(OC)cc3)nn2)cc1	0.129	1.3	40.0	80.3*	-0.258
CCCn1c(SCC(=O)N2CCN(c3ccccc3)CC2)nc2ccccc2c1=O	0.906	1	-2.0	6.0	1.93*
Cc1cc(C)cc(Oc2ccc(C(F)(F)F)cc2C#N)c1	·	1	·	·	·
O=C(NCCCc1ccccc1)C1CCN(c2nnc(-n3cccc3)s2)CC1	-1.26	1.1	24.7	-23.3	-0.301
CC(Sc1ccccn1)C(=O)Nc1ccccc1 (configuration not stated)	0.845	1.6	33.7	57.1*	0.305
CN1CCC(=NNC(=O)C(=O)NC(C)(C)C)CC1	·	1	·	·	·
CC1(C)Cc2c(sc3nc(SCC#N)n(C4CCCCC4)c(=O)c23)CO1	-0.284	1	-4.6	15.0	0.179
CCc1ccc(NC(=O)c2noc3c2CCCCC3)cc1	0.538	1.4	67.2*	67.2*	-1.45
C=CCN1C(=O)C(CC(=O)Nc2ccccc2)SC1=Nc1c(C)n(C)n(-c2ccccc2)c1=O (configuration not stated)	·	1.1	·	·	·
COc1cccc(-c2cc(C(=O)N3CCCCCC3)no2)c1	0.837	0.6	-19.8	-2.8	-0.672
Cn1c(C(=O)NCc2ccccn2)cc2c(=O)n3ccccc3nc21	-0.000423	1.6	52.9*	60.6*	0.0598
